Test results from ChEMBL document CHEMBL2040808, “Design, synthesis, and in vitro activity of novel 2'-O-substituted 15-membered azalides” (J Med Chem, 2012).

Key:
[1] = test system: Streptococcus pneumoniae; test: Antibacterial activity against Streptococcus pneumoniae isolate SP030 by broth microdilution method; format: functional
In short: (§1)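 Standard broth microdilution MIC against macrolide-sensitive strains. For streptococci, 5% horse serum replaced lysed horse blood in the broth, and inocula were grown on Columbia agar with 5% sheep blood. S. aureus was grown on Mueller–Hinton agar.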

[2] = test system: Plasmodium falciparum; test: Antimalarial activity against chloroquine-resistant Plasmodium falciparum W2 infected in type A rhesus-positive human erythrocytes assessed as [3H]hypoxanthine incorporation after 48 hrs by scintillation counting; format: functional, organism-based
In short: (§2)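 Modified semiautomated microdilution: compounds dissolved in DMSO, diluted in RPMI 1640 with 10% v/v human plasma, serial 1:2 dilutions in triplicate. Infected erythrocytes at 3% hematocrit, 0.25−0.55% parasitemia. [3H]hypoxanthine at 12.5−16 μCi/mL final. Incubated 48 h, 37 °C, in 5% O2/3% CO2/92% N2. Harvested on fiberglass strips, scintillation counted. IC50 by nonlinear regression of concentration−response curves.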

[3] = test system: Staphylococcus aureus; test: Antibacterial activity against Staphylococcus aureus ATCC 13709 by broth microdilution method; format: functional; in short: as §1
[4] = test system: Streptococcus pyogenes; test: Antibacterial activity against Streptococcus pyogenes isolate 3565 by broth microdilution method; format: functional; in short: as §1
[5] = test system: Plasmodium falciparum; test: Antimalarial activity against chloroquine-sensitive Plasmodium falciparum 3D7A infected in type A rhesus-positive human erythrocytes assessed as [3H]hypoxanthine incorporation after 48 hrs by scintillation counting; format: functional, organism-based; in short: as §2
[6] = test system: HepG2; test: Cytotoxicity against human HepG2 cells after 24 hrs by MTS assay; format: cell-based; details: HepG2, 24 h
In short: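 Hep G2 cells were kept in RPMI 1640 with 10% FBS at 37 °C and 5% CO2. Wells held 50000 cells and received 1:2 serial dilutions of compound (DMSO stock diluted in medium) for 24 h. MTS reagent was then added for 2 h, absorbance was read at 490 nm, and IC50 was taken from response curves.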

[7] = test system: Plasmodium falciparum; test: Ratio of IC50 for azithromycin to compound IC50 for chloroquine-resistant Plasmodium falciparum W2 infected in type A rhesus-positive human erythrocytes assessed as [3H]hypoxanthine incorporation after 48 hrs by scintillation counting; format: functional
[8] = Selectivity ratio of IC50 for human HepG2 cells to IC50 for chloroquine-sensitive Plasmodium falciparum 3D7A; details: HepG2 cells versus Plasmodium falciparum 3D7A
[9] = test system: Plasmodium falciparum; test: Ratio of IC50 for azithromycin to compound IC50 for chloroquine-sensitive Plasmodium falciparum 3D7A infected in type A rhesus-positive human erythrocytes assessed as [3H]hypoxanthine incorporation after 48 hrs by scintillation counting; format: functional
[10] = Aqueous solubility of the compound at pH 4; format: physicochemical
[11] = Selectivity ratio of IC50 for human HepG2 cells to IC50 for chloroquine-sensitive Plasmodium falciparum 3D7A; format: ADME, cell-based; details: HepG2 cells versus Plasmodium falciparum 3D7A, read-out: Ratio IC50
In short: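 Selectivity is the HepG2 IC50 divided by the P. falciparum IC50. For HepG2, 50000 cells per well in RPMI 1640 with 10% FBS were exposed to 1:2 serial dilutions for 24 h at 37 °C, 5% CO2. MTS was added for 2 h and absorbance read at 490 nm. Parasite IC50 came from the 48 h [3H]hypoxanthine assay.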

## CC[C@H]1OC(=O)[C@H](C)[C@@H](O[C@H]2C[C@@](C)(OC)[C@@H](O)[C@H](C)O2)[C@H](C)[C@@H](O[C@@H]2O[C@H](C)C[C@H](N(C)C)[C@H]2OCCCNCc2cnc3ccccc3c2)[C@](C)(O)C[C@@H](C)CN(C)[C@H](C)[C@@H](O)[C@]1(C)O
[1]
  MIC: > 64 µg/mL
[2]
  IC50: 46 nM
[3]
  MIC: > 64 µg/mL
[4]
  MIC: > 64 µg/mL
[5]
  IC50: 228 nM
[6]
  IC50: 20000 nM
[7]
  Ratio IC50: 3
[8]
  selectivity ratio: 88
[9]
  Ratio IC50: 3
[10]
  solubility: > 10000 µg/mL
[11]
  selectivity ratio: 88

## CC[C@H]1OC(=O)[C@H](C)[C@@H](O[C@H]2C[C@@](C)(OC)[C@@H](O)[C@H](C)O2)[C@H](C)[C@@H](O[C@@H]2O[C@H](C)C[C@H](N(C)C)[C@H]2OCCCNCc2ccc3ccccc3n2)[C@](C)(O)C[C@@H](C)CN(C)[C@H](C)[C@@H](O)[C@]1(C)O
[1]
  MIC: > 64 µg/mL
[2]
  IC50: 55 nM
[3]
  MIC: > 64 µg/mL
[4]
  MIC: > 64 µg/mL
[5]
  IC50: 227 nM
[6]
  IC50: 30000 nM
[7]
  Ratio IC50: 3
[8]
  selectivity ratio: 132
[9]
  Ratio IC50: 3
[10]
  solubility: > 10000 µg/mL
[11]
  selectivity ratio: 132

## CC[C@H]1OC(=O)[C@H](C)[C@@H](O[C@H]2C[C@@](C)(OC)[C@@H](O)[C@H](C)O2)[C@H](C)[C@@H](O[C@@H]2O[C@H](C)C[C@H](N(C)C)[C@H]2OCCCN(C)Cc2ccnc3ccccc23)[C@](C)(O)C[C@@H](C)CN(C)[C@H](C)[C@@H](O)[C@]1(C)O
[1]
  MIC: > 64 µg/mL
[2]
  IC50: 49 nM
[3]
  MIC: > 64 µg/mL
[4]
  MIC: > 64 µg/mL
[5]
  IC50: 248 nM
[6]
  IC50: 45000 nM
[7]
  Ratio IC50: 3
[8]
  selectivity ratio: 132
[9]
  Ratio IC50: 3
[10]
  solubility: > 10000 µg/mL
[11]
  selectivity ratio: 132

## CC[C@H]1OC(=O)[C@H](C)[C@@H](O[C@H]2C[C@@](C)(OC)[C@@H](O)[C@H](C)O2)[C@H](C)[C@@H](O[C@@H]2O[C@H](C)C[C@H](N(C)C)[C@H]2OCCCN(C)Cc2cnc3ccccc3c2)[C@](C)(O)C[C@@H](C)CN(C)[C@H](C)[C@@H](O)[C@]1(C)O
[1]
  MIC: > 64 µg/mL
[2]
  IC50: 47 nM
[3]
  MIC: > 64 µg/mL
[4]
  MIC: > 64 µg/mL
[5]
  IC50: 466 nM
[6]
  IC50: 23000 nM
[7]
  Ratio IC50: 3
[8]
  selectivity ratio: 49
[9]
  Ratio IC50: 3
[10]
  solubility: > 10000 µg/mL
[11]
  selectivity ratio: 49

## CC[C@H]1OC(=O)[C@H](C)[C@@H](O)[C@H](C)[C@@H](O[C@@H]2O[C@H](C)C[C@H](N(C)C)[C@H]2OCCCNCc2ccnc3ccccc23)[C@](C)(O)C[C@@H](C)CN(C)[C@H](C)[C@@H](O)[C@]1(C)O
[1]
  MIC: > 64 µg/mL
[2]
  IC50: 432 nM
[3]
  MIC: > 64 µg/mL
[4]
  MIC: > 64 µg/mL
[5]
  IC50: 540 nM
[6]
  IC50: > 100000 nM
[7]
  Ratio IC50: 3
[8]
  selectivity ratio: 132
[9]
  Ratio IC50: 3
[10]
  solubility: > 10000 µg/mL
[11]
  selectivity ratio: 132
